Measured values from PubChem BioAssay.
Active and inactive are the calls of the source.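 Rule for the calls, unless noted: active = GFP response above 150% of the DMSO level; inconclusive = fewer than 70 events counted for a yeast strain; inactive = the rest.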

Assays:
[1] = RPL19A-GFP modulators, yeast TOR pathway, confirmation, cell-based, S. cerevisiae, flow cytometry, cherry picks, mother/daughter gates (AID 2270;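 active = GFP response below 50% of the DMSO control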); conditions: S. cerevisiae RPL19A-GFP strain, 3 h, at 10 µM, stronger effect = lower value, 100 = same GFP as DMSO wells
[2] = LAP4-GFP expression modulators in yeast, confirmation, cell-based, cherry picks, flow cytometry, mother/daughter gates (AID 2271;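 active = GFP response above 150% of the DMSO control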;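 note: ratio of sample to DMSO plate mean so 100% equals DMSO level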); conditions: S. cerevisiae LAP4-GFP strain, 3 h, at 10 µM, stronger effect = higher value, 100 means same as DMSO control
Outline: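 Test system: GFP-fusion yeast strain / Amount: 0.2 OD600 cells / Buffer or medium: SC medium / Dosing: 10 µM single dose / Incubation: compound exposure 3 h at 30 °C, end-over-end rotation / Detection: HT flow cytometry, GFP fluorescence channel / Evaluation: median GFP fluorescence as percent of plate-mean DMSO wells / Control set: DMSO-only negative wells, rapamycin 400 ng/mL positive wells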

[3] = modulators of MEP2-GFP levels in yeast, confirmation, S. cerevisiae, flow cytometry GFP, cherry picks (AID 2272;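 active = GFP response above 150% of the DMSO control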;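 note: ratio of well signal to plate DMSO mean so 100% equals DMSO level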); conditions: S. cerevisiae MEP2-GFP strain, 3 h, at 10 µM, stronger effect = higher value
[4] = AGP1-GFP expression modulators, hit retest, confirmation, cell-based, flow cytometry, S. cerevisiae, cherry picks (AID 2273);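 note: median GFP channel fluorescence over the whole cell population gate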; conditions: S. cerevisiae AGP1-GFP strain, 3 h, at 10 µM
[5] = modulators of CIT2-GFP expression in yeast, confirmation, S. cerevisiae, GFP fusion, cherry picks, mother/daughter gates (AID 2274); conditions: S. cerevisiae CIT2-GFP strain, flow cytometry, 3 h, at 10 µM, stronger effect = higher value
[6] = measured here: daughter cell gate
[7] = measured here: mother cell gate
[8] = measured here: daughter cell gate response
[9] = measured here: mother cell gate response

| SMILES | GFP response vs DMSO [1] | GFP response vs DMSO [1, 6] [%] | GFP response vs DMSO [1, 7] [%] | GFP response relative to DMSO [2] | GFP response relative to DMSO [2, 8] [%] | GFP response relative to DMSO [2, 9] [%] | GFP response vs DMSO [3] | GFP response, % of DMSO [4] | GFP response, % of DMSO [5] | GFP response, % of DMSO [5, 6] [%] | GFP response, % of DMSO [5, 7] [%] |
| --- | --- | --- | --- | --- | --- | --- | --- | --- | --- | --- | --- |
| O=C(Nc1ccc(S(=O)(=O)N2CCOCC2)cc1)c1ccc([N+](=O)[O-])cc1Cl | 99.6% (inactive) | 101 | 99.7 | 94.1% (inactive) | 94.4 | 94 | 102% (inactive) | 91.7% (inactive) | 101% (inactive) | 103 | 99.7 |
| O=C(COc1ccc(OCc2ccccc2)cc1)NN=C1CCCC1 | 98% (inactive) | 98.4 | 97.1 | 107% (inactive) | 104 | 109 | 103% (inactive) | 99.5% (inactive) | 100% (inactive) | 101 | 99.3 |
| COc1ccccc1N1C(=O)c2cccc3c(C(=O)O)ccc(c23)C1=O | 98.8% (inactive) | 99.1 | 98.7 | 101% (inactive) | 101 | 98.3 | 105% (inactive) | 97.4% (inactive) | 99.7% (inactive) | 101 | 98.5 |
| Cc1ccc2c(c1)c1c(c(=O)n(-c3ccccc3C)c(=O)n1CC(=O)NCC1CCCO1)n2C (configuration not stated) | 98.4% (inactive) | 99.9 | 97.2 | 102% (inactive) | 101 | 101 | 100% (inactive) | 98.3% (inactive) | 103% (inactive) | 103 | 102 |
| Cc1cccc(N=c2c([N+](=O)[O-])nn(-c3ccc(Cl)cc3)n2O)c1 | 97% (inactive) | 95.1 | 97.7 | 111% (inactive) | 104 | 114 | 102% (inactive) | 90.4% (inactive) | 107% (inactive) | 103 | 108 |
| O=C(NCCO)c1c(O)c2cccc3c2n(c1=O)CC3 | 99.3% (inactive) | 99.2 | 99.4 | 92.6% (inactive) | 94.1 | 94.2 | 97.8% (inactive) | 101% (inactive) | 97.8% (inactive) | 96.5 | 96.6 |
| O=[N+]([O-])/C=C/c1cn(Cc2ccc(Cl)cc2)c2ccccc12 | 105% (inactive) | 102 | 103 | 95% (inactive) | 95.6 | 96.2 | 100% (inactive) | 98.3% (inactive) | 106% (inactive) | 106 | 102 |
| O=C(CCc1ccc(S(=O)(=O)N2CCOCC2)cc1)Oc1ccccc1 | 99.6% (inactive) | 101 | 99.2 | 111% (inactive) | 112 | 109 | 123% (inactive) | 97.2% (inactive) | 110% (inactive) | 110 | 109 |
| CCOC(=O)c1cnn(-c2cc(C)nc3c(-c4ccccc4)cnn23)c1N | 96.7% (inactive) | 98.1 | 95.4 | 92.9% (inactive) | 92.9 | 94.4 | 103% (inactive) | 89.3% (inactive) | 98.6% (inactive) | 97.6 | 98.2 |
| CCCc1[nH]nc2c1C(c1ccc(OC)c(Cn3nnc4ccccc43)c1)C(C#N)=C(N)O2 (configuration not stated) | 98% (inactive) | 98.6 | 98.2 | 104% (inactive) | 102 | 103 | 100% (inactive) | 103% (inactive) | 99.7% (inactive) | 99.1 | 99.7 |
| Cc1cc(=O)[nH]c(-n2nc(C)cc2C)n1 | 98% (inactive) | 99.1 | 97.8 | 101% (inactive) | 101 | 100 | 105% (inactive) | 99.8% (inactive) | 94.4% (inactive) | 97.4 | 91.9 |
| Cc1ccc(N(C(=O)CNC(=O)c2ccco2)C(C(=O)NC2CCCC2)c2cccnc2)cc1C (configuration not stated) | 104% (inactive) | 100 | 108 | 95.7% (inactive) | 95.9 | 95.2 | 99% (inactive) | 105% (inactive) | 102% (inactive) | 99.2 | 102 |
| CCOC(=O)c1ccc(N=Cc2nc(-c3ccccc3)oc2OC(C)=O)cc1 | 104% (inactive) | 105 | 101 | 154% (active) | 138 | 170 | 96.8% (inactive) | 92.2% (inactive) | 93% (inactive) | 93.8 | 89.5 |
| CCCCN(CCCC)S(=O)(=O)c1ccc(C(=O)Nc2nnc(COC)o2)cc1 | 106% (inactive) | 106 | 103 | 131% (inactive) | 140 | 126 | 149% (inactive) | 106% (inactive) | 100% (inactive) | 103 | 101 |
| O=[N+]([O-])c1cccnc1S(=O)(=O)c1ccccc1 | 97.6% (inactive) | 94.7 | 96.2 | 114% (inactive) | 110 | 112 | 103% (inactive) | 102% (inactive) | 90.1% (inactive) | 88.4 | 89.5 |
| CN1CCSc2ccc(C(=O)Nc3cccc(F)c3)cc21 | 95.2% (inactive) | 91.8 | 96.7 | 120% (inactive) | 115 | 121 | 99.5% (inactive) | 97.8% (inactive) | 92.1% (inactive) | 89 | 91 |
| NC(=O)c1ccccc1OCC(=O)c1ccc(Cl)cc1 | 100% (inactive) | 101 | 99 | 96.5% (inactive) | 96 | 97.4 | 99.3% (inactive) | 102% (inactive) | 100% (inactive) | 97.6 | 100 |
